# Results from ChEMBL document CHEMBL1127466, “Synthesis and opioid activity of 7-oxygenated 2,3,4,4a,5,6,7,7a-octahydro-1H-benzofuro[3,2-e]isoquinolin-9-ols” (J Med Chem, 1994).
# Legend:
# Mus musculus [1] = test: In vivo analgesic activity was measured by using Antiphenyl quinone Writhing(PQW) test after subcutaneous administration; format: functional; conditions: sc
# Summary of the method: (§1)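 Fasted male CFI mice, 18–23 g, given coded doses of test compound, then phenylquinone 1.25 mg/kg ip 5 min before the designated test time. Analgesia is scored as complete blockade of writhing over a 10-min observation period starting at test time.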
# Mus musculus [2] = test: Narcotic antagonism was measured by using Anti-Straub tail (AST) test after subcutaneous administration; format: functional; conditions: sc
# Summary of the method: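 Fasted male CFI mice, 18–23 g, given coded doses of test compound, then desonitazene 0.08 mg/kg ip 5 min before the designated test time. Antagonism is scored as complete blockade of the Straub tail response over a 5-min observation period starting at test time.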
# [3] = target: Kappa-type opioid receptor (Cavia porcellus, UniProt P41144); test: biochemical; format: organism-based
# Chain of Kappa-type opioid receptor (P41144 whole entry): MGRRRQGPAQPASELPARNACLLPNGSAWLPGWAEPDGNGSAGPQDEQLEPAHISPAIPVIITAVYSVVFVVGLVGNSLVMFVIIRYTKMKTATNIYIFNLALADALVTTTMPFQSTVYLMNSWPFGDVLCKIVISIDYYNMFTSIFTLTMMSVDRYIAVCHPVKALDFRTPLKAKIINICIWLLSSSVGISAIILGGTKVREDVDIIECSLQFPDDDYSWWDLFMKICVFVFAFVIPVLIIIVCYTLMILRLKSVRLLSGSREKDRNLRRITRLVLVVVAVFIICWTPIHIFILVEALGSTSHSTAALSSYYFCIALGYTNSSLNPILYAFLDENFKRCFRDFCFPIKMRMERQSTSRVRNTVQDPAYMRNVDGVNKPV
# Mu-type opioid receptor = Mu-type opioid receptor (Cavia porcellus, UniProt P97266); test: […]; format: organism-based
# Chain of Mu-type opioid receptor (P97266 whole entry): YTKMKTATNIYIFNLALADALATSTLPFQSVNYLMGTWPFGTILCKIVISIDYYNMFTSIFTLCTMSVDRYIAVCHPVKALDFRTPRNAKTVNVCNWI
# Summary of the method: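 Brain membranes come from male Hartley guinea pigs, 250–300 g. Values are the mean of three experiments, each done in duplicate.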
# [4] = Ratio between IC50 of the agonist in presence of naloxone and IC50 of the control; format: functional
# Summary of the method: (§2)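 Ileum strips in the electrically stimulated guinea pig ileum set-up, 37 °C Krebs-Tris. […] IC50 ratio is IC50 with antagonist divided by control IC50 in the same preparation. Ke = [antagonist]/(IC50 ratio – 1).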
# Cavia porcellus [5] = organism: Cavia porcellus; test: Partial agonist potency at 1 uM was measured using Guinea pig ileum preparation; format: functional
# Summary of the method: (§3)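 Longitudinal muscle strips from male Hartley guinea pig ileum (250–400 g) in Krebs-Tris at 37 °C, oxygenated. Stimulated electrically at 0.1 Hz, 0.8 ms, supramaximal voltage, under 1 g resting tension. Contractions recorded isometrically after 90 min equilibration, with cumulative dose–response curves for inhibition. Partial agonist response is taken at 1 μM.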
# [6] = target: Kappa-type opioid receptor (Cavia porcellus) (UniProt P41144); test: (§4) Opioid antagonistic activity was measured against kappa receptor in guinea pig ileal preparation using US-50488 as agonist; format: functional
# Chain of Kappa-type opioid receptor (Cavia porcellus) (P41144 whole entry): as the sequence (P41144 whole entry) above
# Summary of the method: (§5)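 Electrically stimulated guinea pig ileum longitudinal muscle strips. After control agonist curves and washout, the test antagonist is applied at 3 nM for 30 min. […] Ke = [antagonist]/(IC50 ratio – 1).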
# Cavia porcellus [7] = organism: Cavia porcellus; test: Ke value was measured as antagonist/ (IC50 ratio - 1); format: functional; summary of the method: as §2
# [8] = as §4; format: functional; summary of the method: as §5
# [9] = (§6) Opioid antagonistic activity was measured against mu receptor in guinea pig ileal preparation using morphine as agonist; format: functional; summary of the method: as §5
# [10] = target: Mu-type opioid receptor (Cavia porcellus) (UniProt P97266); test: as §6; format: functional; summary of the method: as §5
# Chain of Mu-type opioid receptor (Cavia porcellus) (P97266 whole entry): as the sequence (P97266 whole entry) above
# Mus musculus [11] = test: In vivo analgesic activity was measured by using Antiphenyl quinone Writhing(PQW) test after subcutaneous administration; Inactive; format: functional; conditions: sc; summary of the method: as §1
# Cavia porcellus [12] = organism: Cavia porcellus; test: Ke value was measured as concentration of antagonist/ (IC50 ratio - 1); format: functional; summary of the method: as §2
# Cavia porcellus [13] = organism: Cavia porcellus; test: Opioid agonistic activity was measured by using Guinea pig ileum bioassay; format: functional; summary of the method: as §3
Compound,ED50 (Mus musculus [1]) [mg/kg],ED50 (Mus musculus [2]) [mg/kg],Ki [3] [nM],Ki (Mu-type opioid receptor) [nM],ED50 (Mus musculus [11]) [mg/kg],other results
COc1cccc2c1O[C@H]1C(=O)CC[C@H]3CN(CC4CC4)CC[C@@]231,0.93,0.34,1760,76,–,–
O=C1CC[C@H]2CN(CC3CC3)CC[C@@]23c2cccc(O)c2O[C@@H]13,0.15,0.022,1.73,0.25,–,–
Oc1cccc2c1O[C@H]1[C@H](O)CC[C@@H]3CN(CC4CC4)CC[C@@]231,–,0.8,12,3.9,> 4,Ratio [4]: 8.5; Max response (Cavia porcellus [5]): 78%; Ke [6]: 2.3 nM; Ke (Cavia porcellus [7]): 13.3 nM; Ratio [8]: 2.3; Ratio [9]: 6.3; Ke [10]: 0.57 nM
C=CCN1CC[C@]23c4c5ccc(O)c4O[C@H]2C(=O)CC[C@@]3(O)[C@H]1C5 [NALOXONE],–,0.02,–,–,> 100,–
Oc1cccc2c1O[C@H]1CCC[C@H]3CN(CC4CC4)CC[C@@]231,0.025,0.018,1.2,0.57,–,–
CN1CC[C@]23c4cccc(O)c4O[C@H]2C(=O)CC[C@H]3C1,0.4,1.4,186,7.8,–,–
Oc1cccc2c1O[C@H]1[C@@H](O)CC[C@H]3CN(CC4CC4)CC[C@@]231,0.37,0.55,4.9,1.4,–,Ratio [4]: 8.1; Ke (Cavia porcellus [12]): 14.1 nM; IC50 (Cavia porcellus [13]): 2.8 nM
COc1cccc2c1O[C@H]1[C@@H](O)CC[C@H]3CN(CC4CC4)CC[C@@]231,3,1.4,140,29,–,–
O=C1CC[C@@H]2CN(CC3CC3)CC[C@@]23c2cccc(O)c2O[C@@H]13,–,1,62,19,> 5.4,–
